Experimental findings from ChEMBL document CHEMBL2203243, “Synthesis and biological evaluation of novel benzimidazole derivatives and their binding behavior with bovine serum albumin” (Eur J Med Chem, 2012) are described below.

The MIC is the lowest concentration found to suppress growth. A word on the logP: it is the decadic logarithm of the partition coefficient of the neutral form, usually between octanol and water.

For data set [1], the system named is Staphylococcus aureus. Nature of the data set: Antimicrobial activity against Staphylococcus aureus ATCC 25923 by microbroth dilution method. The class given is functional. In a few lines:
(§1)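 Two-fold serial broth microdilution in 96-well microtest plates, run against four Gram-positive strains, five Gram-negative strains and two fungi.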
(In general: Broth dilution looks for growth in wells or tubes with falling amounts of substance.)

The next data set has as its system Bacillus subtilis. Briefly: Antimicrobial activity against Bacillus subtilis by microbroth dilution method. The format is functional. In a few lines:
as §1

Data set [2] is described as follows: Antimicrobial activity against Eberthella typhosa by microbroth dilution method. The format is functional. In a few lines: as §1
Data set [3] in a line: Lipophilicity, log P of the compound by UV-Vis spectrophotometric method based saturation shake flask assay. The class given is physicochemical. To be noted: octanol/water. An outline of the steps:
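Log P measured by the traditional saturation shake-flask partition, with compound quantified by UV-vis spectrophotometry.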

Another data set deals with Candida. Nature of the data set: Antimicrobial activity against Candida mycoderma by microbroth dilution method. The class given is functional. In a few lines: as §1
The subject of the next data set is Pseudomonas aeruginosa. Briefly: Antimicrobial activity against Pseudomonas aeruginosa by microbroth dilution method. The format is functional. An outline of the steps:
as §1

The subject of a further data set is Micrococcus luteus. Nature of the data set: Antimicrobial activity against Micrococcus luteus ATCC 4698 by microbroth dilution method. The class given is functional. In a few lines:
as §1

A further data set has as its system Escherichia coli. Nature of the data set: Antimicrobial activity against Escherichia coli DH52 by microbroth dilution method. The class given is functional. In a few lines:
as §1

Data set [4] deals with Staphylococcus aureus. Nature of the data set: Antimicrobial activity against methicillin-resistant Staphylococcus aureus N315 by microbroth dilution method. The format is functional.
Another data set concerns Candida albicans. Nature of the data set: Antimicrobial activity against Candida albicans by microbroth dilution method. The class given is functional. In a few lines: as §1
A further data set relates to Bacillus. Briefly: Antimicrobial activity against Bacillus proteus by microbroth dilution method. The format is functional. In a few lines: as §1
The next data set has as its system Shigella dysenteriae. Briefly: Antimicrobial activity against Shigella dysenteriae by microbroth dilution method. The format is functional.

≈ marks a conversion by molar mass, not a printed value.

Consider `CCCCCCCCCCCCn1c(CNNC(=O)c2sc(C(=O)NNCc3nc4ccccc4n3CCCCCCCCCCCC)c(C)c2C)nc2ccccc21`, for which the MIC in the data set with Staphylococcus aureus [1] was 128 µg/mL (≈ 155 µM); against Bacillus subtilis it was 512 µg/mL (≈ 620 µM); in [2] it was 256 µg/mL (≈ 310 µM); against Candida, 64 µg/mL (≈ 77.6 µM); in the data set with Pseudomonas aeruginosa, 128 µg/mL (≈ 155 µM); with Micrococcus luteus, over 512 µg/mL. Moreover, the MIC against Escherichia coli was 128 µg/mL (≈ 155 µM); in the data set on Staphylococcus aureus [4] it was 8 µg/mL (≈ 9.69 µM); against Candida albicans, 256 µg/mL (≈ 310 µM); against Bacillus, over 512 µg/mL; in the data set with Shigella dysenteriae, 16 µg/mL (≈ 19.4 µM). Moreover, the logP entry in [3] is given as “ND(Insoluble)”.

Take `CCCCCCCCCCCCCCCCCCn1c(CNNC(=O)c2sc(C(=O)NNCc3nc4ccccc4n3CCCCCCCCCCCCCCCCCC)c(C)c2C)nc2ccccc21`: the MIC in the data set with Staphylococcus aureus [1] was 256 µg/mL (≈ 258 µM); against Bacillus subtilis, over 512 µg/mL; in data set [2], 64 µg/mL (≈ 64.4 µM); against Candida, 256 µg/mL (≈ 258 µM); with Pseudomonas aeruginosa it was 512 µg/mL (≈ 515 µM); in the data set with Micrococcus luteus, over 512 µg/mL. The MIC was 512 µg/mL (≈ 515 µM) in the data set with Escherichia coli; 512 µg/mL (≈ 515 µM) against Staphylococcus aureus [4]; over 512 µg/mL in the data set on Candida albicans; over 512 µg/mL with Bacillus; 512 µg/mL (≈ 515 µM) in the data set with Shigella dysenteriae. Besides, the lipophilicity (logP) result in data set [3] is on record as “ND(Insoluble)”.

Turning to `Cc1c(C(=O)NNCc2nc3ccccc3n2Cc2ccc(F)cc2F)sc(C(=O)NNCc2nc3ccccc3n2Cc2ccc(F)cc2F)c1C`, the MIC against Staphylococcus aureus [1] came out at 64 µg/mL (≈ 86.4 µM); against Bacillus subtilis it was 256 µg/mL (≈ 346 µM); in data set [2], 128 µg/mL (≈ 173 µM); against Candida, 256 µg/mL (≈ 346 µM); with Pseudomonas aeruginosa, 128 µg/mL (≈ 173 µM); in the data set with Micrococcus luteus, 256 µg/mL (≈ 346 µM). The MIC against Escherichia coli was found to be 128 µg/mL (≈ 173 µM); against Staphylococcus aureus [4], 128 µg/mL (≈ 173 µM); in the data set with Candida albicans, 64 µg/mL (≈ 86.4 µM); with Bacillus, 128 µg/mL (≈ 173 µM); against Shigella dysenteriae it was 256 µg/mL (≈ 346 µM). In data set [3] (read-out: logP), the logP came to 4.96.

Take `Cc1c(C(=O)NNCc2nc3ccccc3n2Cc2ccc(F)cc2)sc(C(=O)NNCc2nc3ccccc3n2Cc2ccc(F)cc2)c1C`: the MIC against Staphylococcus aureus [1] is 128 µg/mL (≈ 182 µM); against Bacillus subtilis it was 32 µg/mL (≈ 45.4 µM); in [2] it was 128 µg/mL (≈ 182 µM); with Candida, 32 µg/mL (≈ 45.4 µM); with Pseudomonas aeruginosa it was 128 µg/mL (≈ 182 µM); against Micrococcus luteus, 128 µg/mL (≈ 182 µM). Further, the MIC with Escherichia coli turned out to be 32 µg/mL (≈ 45.4 µM); against Staphylococcus aureus [4], 128 µg/mL (≈ 182 µM); in the data set on Candida albicans, 64 µg/mL (≈ 90.8 µM); in the data set on Bacillus it was 128 µg/mL (≈ 182 µM); in the data set with Shigella dysenteriae it was 128 µg/mL (≈ 182 µM). Also, the logP in data set [3] (read-out: logP) came to 5.25.

As to `Cc1c(C(=O)NNCc2nc3ccccc3n2Cc2ccc(Cl)cc2)sc(C(=O)NNCc2nc3ccccc3n2Cc2ccc(Cl)cc2)c1C`, the MIC in the data set on Staphylococcus aureus [1] is 32 µg/mL (≈ 43.4 µM); in the data set on Bacillus subtilis, 32 µg/mL (≈ 43.4 µM); in data set [2], 16 µg/mL (≈ 21.7 µM); in the data set on Candida it was 32 µg/mL (≈ 43.4 µM); against Pseudomonas aeruginosa it was 32 µg/mL (≈ 43.4 µM); in the data set on Micrococcus luteus, 16 µg/mL (≈ 21.7 µM). The MIC was found to be 8 µg/mL (≈ 10.8 µM) in the data set on Escherichia coli; 32 µg/mL (≈ 43.4 µM) against Staphylococcus aureus [4]; 16 µg/mL (≈ 21.7 µM) against Candida albicans; 32 µg/mL (≈ 43.4 µM) against Bacillus; 32 µg/mL (≈ 43.4 µM) in the data set with Shigella dysenteriae. In addition, the lipophilicity (logP) in data set [3] (read-out: logP) was found to be 6.19.

`Cc1c(C(=O)NNCc2nc3ccccc3n2Cc2cccc(Cl)c2)sc(C(=O)NNCc2nc3ccccc3n2Cc2cccc(Cl)c2)c1C`: the minimum inhibitory concentration (MIC) is 128 µg/mL (≈ 174 µM) in the data set on Staphylococcus aureus [1]; 128 µg/mL (≈ 174 µM) in the data set with Bacillus subtilis; 256 µg/mL (≈ 347 µM) in [2]; 64 µg/mL (≈ 86.8 µM) against Candida; 128 µg/mL (≈ 174 µM) with Pseudomonas aeruginosa; 32 µg/mL (≈ 43.4 µM) in the data set with Micrococcus luteus. In addition, the MIC was determined as 32 µg/mL (≈ 43.4 µM) with Escherichia coli; 16 µg/mL (≈ 21.7 µM) in the data set with Staphylococcus aureus [4]; 128 µg/mL (≈ 174 µM) with Candida albicans; 128 µg/mL (≈ 174 µM) in the data set on Bacillus; 128 µg/mL (≈ 174 µM) against Shigella dysenteriae. In addition, the logP in data set [3] (read-out: logP) is 6.34.

In the case of `Cc1c(C(=O)NNCc2nc3ccccc3n2Cc2ccccc2Cl)sc(C(=O)NNCc2nc3ccccc3n2Cc2ccccc2Cl)c1C`, the MIC was 32 µg/mL (≈ 43.4 µM) in the data set on Staphylococcus aureus [1]; 32 µg/mL (≈ 43.4 µM) in the data set on Bacillus subtilis; 128 µg/mL (≈ 174 µM) in data set [2]; 128 µg/mL (≈ 174 µM) against Candida; 64 µg/mL (≈ 86.8 µM) with Pseudomonas aeruginosa; 16 µg/mL (≈ 21.7 µM) in the data set with Micrococcus luteus. The MIC worked out at 32 µg/mL (≈ 43.4 µM) in the data set with Escherichia coli; 16 µg/mL (≈ 21.7 µM) with Staphylococcus aureus [4]; 32 µg/mL (≈ 43.4 µM) in the data set with Candida albicans; 16 µg/mL (≈ 21.7 µM) against Bacillus; 32 µg/mL (≈ 43.4 µM) in the data set on Shigella dysenteriae. Moreover, the logP in data set [3] (read-out: logP) is 6.25.

In the case of `CCCn1c(CNNC(=O)c2sc(C(=O)NNCc3nc4ccccc4n3CCC)c(C)c2C)nc2ccccc21.Cl`, the MIC in the data set with Staphylococcus aureus [1] amounted to 256 µg/mL; with Bacillus subtilis it was 256 µg/mL; in data set [2], 4 µg/mL; against Candida it was 128 µg/mL; with Pseudomonas aeruginosa it was 32 µg/mL; with Micrococcus luteus, 256 µg/mL. In addition, the MIC stood at 256 µg/mL in the data set with Escherichia coli; 32 µg/mL against Staphylococcus aureus [4]; 32 µg/mL in the data set with Candida albicans; 16 µg/mL with Bacillus; 128 µg/mL against Shigella dysenteriae.

As to `CCCCCCCCCCn1c(CNNC(=O)c2sc(C(=O)NNCc3nc4ccccc4n3CCCCCCCCCC)c(C)c2C)nc2ccccc21.Cl`, the MIC in the data set on Staphylococcus aureus [1] amounted to 2 µg/mL; in the data set on Bacillus subtilis, 2 µg/mL; in data set [2], 4 µg/mL; in the data set with Candida, 4 µg/mL; against Pseudomonas aeruginosa, 16 µg/mL; in the data set on Micrococcus luteus, 8 µg/mL. The MIC in the data set with Escherichia coli was determined as 4 µg/mL; against Staphylococcus aureus [4] it was 2 µg/mL; in the data set on Candida albicans it was 8 µg/mL; in the data set on Bacillus, 2 µg/mL; in the data set with Shigella dysenteriae it was 8 µg/mL.

`Cc1c(C(=O)NNCc2nc3ccccc3n2Cc2ccc(F)cc2)sc(C(=O)NNCc2nc3ccccc3n2Cc2ccc(F)cc2)c1C.Cl`: the MIC in the data set on Staphylococcus aureus [1] is 256 µg/mL; against Bacillus subtilis it was 16 µg/mL; in [2], 256 µg/mL; against Candida, 8 µg/mL; in the data set on Pseudomonas aeruginosa, 64 µg/mL; in the data set with Micrococcus luteus it was 64 µg/mL. Besides, the MIC against Escherichia coli came to 16 µg/mL; with Staphylococcus aureus [4], 32 µg/mL; in the data set with Candida albicans it was 64 µg/mL; against Bacillus, 128 µg/mL; in the data set with Shigella dysenteriae it was 8 µg/mL.

Regarding `Cc1c(C(=O)NN)sc(C(=O)NN)c1C`, the MIC is over 512 µg/mL in the data set on Staphylococcus aureus [1]; over 512 µg/mL in the data set on Bacillus subtilis; 512 µg/mL (≈ 2240 µM) in data set [2]; 512 µg/mL (≈ 2240 µM) in the data set on Candida; over 512 µg/mL against Pseudomonas aeruginosa; 512 µg/mL (≈ 2240 µM) with Micrococcus luteus. For the same molecule, the minimal inhibitory concentration (MIC) against Escherichia coli was 512 µg/mL (≈ 2240 µM); against Staphylococcus aureus [4], over 512 µg/mL; against Candida albicans, 512 µg/mL (≈ 2240 µM); against Bacillus it was over 512 µg/mL; with Shigella dysenteriae, 512 µg/mL (≈ 2240 µM). The logP in [3] is -1.41.

Turning to `O=C(N[C@H](CO)[C@H](O)c1ccc([N+](=O)[O-])cc1)C(Cl)Cl` [CHLORAMPHENICOL], the MIC stood at 16 µg/mL (≈ 49.5 µM) with Staphylococcus aureus [1]; 32 µg/mL (≈ 99 µM) against Bacillus subtilis; 32 µg/mL (≈ 99 µM) in data set [2]; 32 µg/mL (≈ 99 µM) against Pseudomonas aeruginosa; 8 µg/mL (≈ 24.8 µM) in the data set on Micrococcus luteus; 32 µg/mL (≈ 99 µM) in the data set with Escherichia coli. Besides, the MIC against Staphylococcus aureus [4] came to 16 µg/mL (≈ 49.5 µM); against Bacillus, 32 µg/mL (≈ 99 µM); in the data set with Shigella dysenteriae it was 32 µg/mL (≈ 99 µM).

Regarding `OC(Cn1cncn1)(Cn1cncn1)c1ccc(F)cc1F` [FLUCONAZOLE], the figures for the MIC in the data set on Candida and with Candida albicans were 4 µg/mL (≈ 13.1 µM) and 1 µg/mL (≈ 3.27 µM), respectively.

`CCn1cc(C(=O)O)c(=O)c2cc(F)c(N3CCNCC3)cc21` [NORFLOXACIN]: the minimal inhibitory concentration (MIC) in the data set with Staphylococcus aureus [1] amounted to 0.5 µg/mL (≈ 1.57 µM); in the data set on Bacillus subtilis, 1 µg/mL (≈ 3.13 µM); in [2] it was 4 µg/mL (≈ 12.5 µM); with Pseudomonas aeruginosa, 16 µg/mL (≈ 50.1 µM); in the data set with Micrococcus luteus it was 2 µg/mL (≈ 6.26 µM); in the data set with Escherichia coli it was 16 µg/mL (≈ 50.1 µM). The MIC was found to be 8 µg/mL (≈ 25.1 µM) against Staphylococcus aureus [4], 8 µg/mL (≈ 25.1 µM) with Bacillus and 4 µg/mL (≈ 12.5 µM) against Shigella dysenteriae.
